Assay outcomes deposited in PubChem by SRMLSC.
The entries come from a sample that favours hits as a whole.
HCT116 PTEN-null: growth suppressors of cells with PTEN tumor suppressor deletion | HCT116 PTEN-null viability, CellTiter-Glo, 60 h; hits give low values | viability, % at 10 µM | AID 827 | hit rate 1.2% among 140,000;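 active means viability at or below a set limit, 4 SD under the median of all tested compounds, cut at about 3.7% in these data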;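 further: PTEN knockout HCT116 line with beta catenin targeted HCT116 as companion control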
HUVEC inhibit: inhibitors of human endothelial cell proliferation. HUVEC proliferation, CellTiter-Glo luminescence, 72 h; hits give low values. hit rate 1.1% among 86,000. viability, % at 10 µM (by protocol). AID 648;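 active means viability at or below 30%; inactive means viability above 30%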;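 further: 100% = median luminescence of DMSO-only cell control wells on each plate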
H69AR inhibit: growth inhibitors of human H69AR lung tumor cells | H69AR lung tumor viability, ATP luminescence, 72 h; hits give low values | viability, % at 10 µM | hit rate 6% among 85,000;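 active means viability at or below 40%; inactive means viability above 40%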;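 further: multidrug resistant small cell line overexpressing MRP-1 efflux transporter; 100% = mean luminescence of untreated control wells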
HCT116 bCat-KO: beta-catenin-lacking colon tumor cell growth suppression. HCT116 beta-catenin knockout viability, CellTiter-Glo, 60 h; hits give low values. viability, % at 10 µM. hit rate 1.5% among 140,000;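 active means viability at or under a set limit, the compound median less 4 SD, cut at about 6% in these data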;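 further: 0% = Hyamine 1622 control at 20 µM and 100% = untreated cell control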
Fibroblast inh: blocks proliferation of human lung fibroblasts; viability, % at 10 µM; LL 47 human lung fibroblast viability, ATP luminescence; hits give low values; hit rate 1.1% among 85,000;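 active means viability at or below 50% in the single dose screen; inactive means viability above 50%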;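 further: compound exposure lasted 72 h before the ATP readout; 100% = median luminescence of untreated cell-only wells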
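Assay system: human lung fibroblast line LL 47, low passage. Input: 1,150 fibroblasts seeded per well. Times: overnight cell rest, 72 h compound treatment at 37 °C. Evaluation: % viability of median cell-only signal. Technique: luminescent ATP detection, CellTiter-Glo. Control set: cell-only wells, no compound.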
An asterisk follows results filed as active.

What do the screens show for `CCOC(=O)c1c(NC(=O)c2cc(-c3ccc(Cl)s3)nc3ccccc23)sc(C(N)=O)c1C`?
HCT116 PTEN-null: 1.2*; HCT116 bCat-KO: 3.6*

What do the screens show for `CNC(=O)c1c(O)c2cccc3c2n(c1=O)CC3`?
HUVEC inhibit: 102.1; H69AR inhibit: 103.0; Fibroblast inh: 94.7

How did CCCC(=O)NC(c1ccccc1Cl)c1c(O)ccc2ccccc12 (stereo unspecified) do in these assays?
HCT116 PTEN-null: 49.2; HCT116 bCat-KO: 60.7

What do the screens show for `CCOc1cc(N2CCOCC2)c(OCC)cc1NC(C)C(=O)N1CCC(C)CC1` (stereo unspecified)?
HCT116 PTEN-null: 84.7; HCT116 bCat-KO: 90.5

How did Cc1ccc(-c2nc3ccccc3[nH]2)cc1NC(=O)c1ccco1 do in these assays?
HCT116 PTEN-null: 85.9; HUVEC inhibit: 96.5; HCT116 bCat-KO: 95.0; Fibroblast inh: 106.9

What do the screens show for `CCCCNC(=O)C(CC)Sc1nc2sc(C(=O)OC)c(C)c2c(=O)n1N` (stereo unspecified)?
HCT116 PTEN-null: 55.5; HCT116 bCat-KO: 55.9

What do the screens show for `Cc1ccccc1-c1nc(-c2ccc(NC(=O)c3ccc4c(c3)OCO4)cc2)no1`?
HCT116 PTEN-null: 7.4; HUVEC inhibit: 38.5; H69AR inhibit: 28.1*; HCT116 bCat-KO: 12.1; Fibroblast inh: 20.4*

How did Nc1ccc(C(=O)OC2CCOC2=O)cc1[N+](=O)[O-] (stereo unspecified) do in these assays?
HCT116 PTEN-null: 97.1; HCT116 bCat-KO: 97.9

How did CCOC(=O)c1[nH]c(C)c(C(=O)Nc2cc(Cl)ccc2C)c1C do in these assays?
HCT116 PTEN-null: 15.8; HUVEC inhibit: 65.0; H69AR inhibit: 24.5*; HCT116 bCat-KO: 14.9; Fibroblast inh: 59.2

Results for CSc1nncc(=O)[nH]1 ?
HCT116 PTEN-null: 43.8; HUVEC inhibit: 105.3; H69AR inhibit: 108.9; HCT116 bCat-KO: 52.1; Fibroblast inh: 3.6*

Results for Cc1ccc(-c2nc(NCCN3CCOCC3)c3ccccc3n2)cc1 ?
HCT116 PTEN-null: 16.9; HUVEC inhibit: 77.0; H69AR inhibit: 44.7; HCT116 bCat-KO: 11.9; Fibroblast inh: 83.8

How did Cc1ccc(S(=O)(=O)CCSc2nc(C)cc(C(F)(F)F)c2C#N)cc1 do in these assays?
HCT116 PTEN-null: 28.6; HUVEC inhibit: 63.5; H69AR inhibit: 1.6*; HCT116 bCat-KO: 29.8; Fibroblast inh: 105.9

What do the screens show for `Cc1ccc(C(=O)C(OC(=O)CN2C(=O)c3ccccc3C2=O)c2ccccc2)cc1C` (stereo unspecified)?
HCT116 PTEN-null: 102.6; HCT116 bCat-KO: 97.2

How did NS(=O)(=O)c1ccc(CCN=Cc2ccccc2O)cc1 do in these assays?
HCT116 PTEN-null: 103.5; HCT116 bCat-KO: 101.9

What do the screens show for `Cc1ccc2[nH]c(C)c(/C=N/Nc3nc4ccccc4s3)c2c1`?
HCT116 PTEN-null: 1.1*; HUVEC inhibit: 41.9; H69AR inhibit: 4.6*; HCT116 bCat-KO: 1.6*; Fibroblast inh: 63.4

How did CCOc1cccc(C2c3c(oc4ccccc4c3=O)C(=O)N2c2ccccn2)c1 (stereo unspecified) do in these assays?
HCT116 PTEN-null: 86.5; HUVEC inhibit: 72.5; H69AR inhibit: 99.6; HCT116 bCat-KO: 76.1; Fibroblast inh: 84.1

What do the screens show for `Cc1cc(C)c(C(=O)c2ccc(C(=O)N(C(C)C)C(C)C)cc2)c(C)c1`?
HCT116 PTEN-null: 73.3; HUVEC inhibit: 92.2; H69AR inhibit: 23.9*; HCT116 bCat-KO: 75.2; Fibroblast inh: 83.7

Results for CCC(=O)N1CCc2cc(S(=O)(=O)CCC(=O)Nc3nc(C)cs3)ccc21 ?
HCT116 PTEN-null: 58.6; HUVEC inhibit: 91.8; H69AR inhibit: 1.8*; HCT116 bCat-KO: 59.8; Fibroblast inh: 87.6

What do the screens show for `NS(=O)(=O)c1cccc(NC(=S)NC(=O)C23CC4CC(CC(C4)C2)C3)c1`?
HCT116 PTEN-null: 86.9; HCT116 bCat-KO: 88.1

Results for CC1CCC2(CC1)C(Nc1cccc(Cl)c1)=NC(=S)N2CC#N (stereo unspecified) ?
HCT116 PTEN-null: 62.1; HUVEC inhibit: 103.1; H69AR inhibit: 63.8; HCT116 bCat-KO: 67.0; Fibroblast inh: 87.5

Results for CCCc1nnc(NC(=O)c2c(O)c3cccc4c3n(c2=O)CCC4)s1 ?
HUVEC inhibit: 108.3; H69AR inhibit: 6.0*; Fibroblast inh: 97.2

Results for COc1ccc(/C=C2\CC/C(=C\c3ccc(OC)c(OC)c3)C2=O)cc1OC ?
HCT116 PTEN-null: 68.9; HCT116 bCat-KO: 58.3

What do the screens show for `CC1=C(C#N)c2nc(N)c(C#N)c(C)c2/C1=C\c1ccccc1`?
HUVEC inhibit: 13.2*; H69AR inhibit: 1.6*; Fibroblast inh: 8.1*

What do the screens show for `Cn1c(=O)c2c(nc(Br)n2CC(=O)C23CC4CC(CC(C4)C2)C3)n(C)c1=O`?
HCT116 PTEN-null: 75.5; HUVEC inhibit: 81.8; H69AR inhibit: 32.3*; HCT116 bCat-KO: 68.6; Fibroblast inh: 97.8

How did CC1CCN(S(=O)(=O)c2ccc3c(c2)oc(=O)n3CC(=O)N2CCc3ccccc3C2)CC1 do in these assays?
HCT116 PTEN-null: 89.8; HUVEC inhibit: 91.9; H69AR inhibit: 18.3*; HCT116 bCat-KO: 84.8; Fibroblast inh: 86.3

How did N#CC1=C(N2CCCCC2)c2cc3c(n2C1=O)CCCC3 do in these assays?
HCT116 PTEN-null: 98.6; HUVEC inhibit: 103.1; H69AR inhibit: 77.5; HCT116 bCat-KO: 98.8; Fibroblast inh: 90.6

Results for Cc1cc2nc(-c3ccc(SCC(=O)N4CCc5ccccc54)nc3)[nH]c2cc1C ?
HCT116 PTEN-null: 1.0*; HCT116 bCat-KO: 0.8*

How did CCC(C)NC(=O)CSc1nc(-c2cccs2)cc(C(F)(F)F)n1 (stereo unspecified) do in these assays?
HCT116 PTEN-null: 91.4; HCT116 bCat-KO: 91.2

How did Cn1cccc1C(=O)Nc1nc(-c2ccccn2)cs1 do in these assays?
HCT116 PTEN-null: 6.6; HUVEC inhibit: 56.5; H69AR inhibit: 35.3*; HCT116 bCat-KO: 9.9; Fibroblast inh: 60.1

What do the screens show for `CC(C)(C)NC(=O)Cn1nnc(-c2ccccc2NC(=O)c2ccco2)n1`?
HCT116 PTEN-null: 100.7; HUVEC inhibit: 95.1; H69AR inhibit: 88.8; HCT116 bCat-KO: 93.6; Fibroblast inh: 93.0

Results for COc1cc(C)c(CNc2ccc(OC)c(OC)c2)cc1C ?
HCT116 PTEN-null: 83.4; HUVEC inhibit: 85.8; H69AR inhibit: 36.5*; HCT116 bCat-KO: 65.1

Results for c1ccc2c(c1)ncn2-c1ncnc2sc3c(c12)CCCC3 ?
HCT116 PTEN-null: 105.7; HUVEC inhibit: 87.3; H69AR inhibit: 79.9; HCT116 bCat-KO: 106.9; Fibroblast inh: 93.4

How did CCOc1cnn(-c2cc(Oc3ccc(C)cc3)ncn2)c(=O)c1Cl do in these assays?
HCT116 PTEN-null: 89.8; HCT116 bCat-KO: 88.0

How did CC(=O)Cc1nsc(NC(=O)c2ccc(-c3ccc(Cl)cc3Cl)o2)n1 do in these assays?
HCT116 PTEN-null: 108.1; HUVEC inhibit: 69.8; H69AR inhibit: 42.8; HCT116 bCat-KO: 102.1; Fibroblast inh: 98.6

What do the screens show for `COc1ccc(C(=O)Nc2cccc(C)c2)cc1S(=O)(=O)N1CCOCC1`?
HCT116 PTEN-null: 91.4; HUVEC inhibit: 92.2; H69AR inhibit: 89.6; HCT116 bCat-KO: 77.8; Fibroblast inh: 98.8

Results for CCOc1ccc2noc3c2c1C(=O)c1ccccc1-3 ?
HCT116 PTEN-null: 76.5; HCT116 bCat-KO: 77.9

What do the screens show for `CCNC(=O)c1cc2c(=O)n3cccc(C)c3nc2n(CCc2ccccc2)c1=N`?
HCT116 PTEN-null: 6.0; HUVEC inhibit: 75.8; H69AR inhibit: 71.5; HCT116 bCat-KO: 4.8*; Fibroblast inh: 88.4
